From ChEMBL document CHEMBL1250497, “Synthesis and pharmacological study of 1-acetyl/propyl-3-aryl-5-(5-chloro-3-methyl-1-phenyl-1H-pyrazol-4-yl)-2-pyrazoline” (2010)

Assays:
Format in all cases: functional
Rattus norvegicus [1] = assay: Antiinflammatory activity in albino rat assessed as reduction of carrageenan-induced paw volume at 10 mg/kg, po administered 30 mins before carrageenan challenge measured after 120 mins by plethysmograph (reference value: 0.367 +/- 0.033 ml)
In short: (§1)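 Rats, six per group, were dosed orally at 10 mg/kg. Controls received 0.1 mL of 1% gum acacia; diclofenac sodium was the standard. After 30 min, 0.1 mL of 1% carrageenan in normal saline was injected sub-plantar into the right hind paw. Paw volume was read by plethysmograph at 0 h and at 30-150 min. Oedema is expressed as change versus control at matching times (±SE).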

Rattus norvegicus [2] = assay: Antiinflammatory activity in albino rat assessed as reduction of carrageenan-induced paw volume at 10 mg/kg, po administered 30 mins before carrageenan challenge measured after 150 mins by plethysmograph (reference value: 0.3667 +/- 0.033 ml); in short: as §1
Rattus norvegicus [3] = assay: Antiinflammatory activity in albino rat assessed as reduction of carrageenan-induced paw volume at 10 mg/kg, po administered 30 mins before carrageenan challenge measured after 90 mins by plethysmograph (reference value: 0.3667 +/- 0.033 ml); in short: as §1
Rattus norvegicus [4] = assay: Antiinflammatory activity in albino rat assessed as reduction of carrageenan-induced paw volume at 10 mg/kg, po administered 30 mins before carrageenan challenge measured after 60 mins by plethysmograph (reference value: 0.333 +/- 0.033 ml); in short: as §1
Rattus norvegicus [5] = assay: Analgesic activity in albino rat assessed as latency in reaction time required for thermal stimulus-induced tail flicking at 10 mg/kg, po after 30 mins
In short: (§2)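 Albino rats, 150-200 g, six per group, held in a restrainer. A 3-4 cm marked segment of tail was immersed in water at 55 °C. Tail withdrawal time (s) was recorded before dosing and at 30, 60 and 90 min after oral dosing at 10 mg/kg in 1% gum acacia. Cut-off was 30 s. Controls received vehicle only. Pentazocin was the reference.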

Rattus norvegicus [6] = assay: Analgesic activity in albino rat assessed as latency in reaction time required for thermal stimulus-induced tail flicking at 10 mg/kg, po after 90 mins; in short: as §2
Rattus norvegicus [7] = assay: Antiinflammatory activity in albino rat assessed as reduction of carrageenan-induced paw volume at 10 mg/kg, po administered 30 mins before carrageenan challenge measured after 30 mins by plethysmograph (reference value: 0.333 +/- 0.033 ml); in short: as §1
Rattus norvegicus [8] = assay: Analgesic activity in albino rat assessed as latency in reaction time required for thermal stimulus-induced tail flicking at 10 mg/kg, po after 60 mins; in short: as §2

## CCC(=O)N1N=C(c2ccccc2)CC1c1c(C)nn(-c2ccccc2)c1Cl (centres undefined)
Rattus norvegicus [1]
  Activity: 0.367 mL
Rattus norvegicus [2]
  Activity: 0.3667 mL
Rattus norvegicus [3]
  Activity: 0.433 mL
Rattus norvegicus [4]
  Activity: 0.333 mL
Rattus norvegicus [5]
  Time: 2.333 s
Rattus norvegicus [6]
  Time: 3.633 s
Rattus norvegicus [7]
  Activity: 0.2667 mL
Rattus norvegicus [8]
  Time: 2.7 s

## CCC(=O)N1N=C(c2cccc([N+](=O)[O-])c2)CC1c1c(C)nn(-c2ccccc2)c1Cl (centres undefined)
Rattus norvegicus [1]
  Activity: 0.1 mL
Rattus norvegicus [2]
  Activity: 0.1 mL
Rattus norvegicus [3]
  Activity: 0.033 mL
Rattus norvegicus [4]
  Activity: 0.033 mL
Rattus norvegicus [5]
  Time: 2.767 s
Rattus norvegicus [6]
  Time: 4.333 s
Rattus norvegicus [7]
  Activity: 0.033 mL
Rattus norvegicus [8]
  Time: 3.067 s

## O=C([O-])Cc1ccccc1Nc1c(Cl)cccc1Cl.[Na+] [DICLOFENAC SODIUM]
Rattus norvegicus [1]
  Activity: 0.033 mL
Rattus norvegicus [2]
  Activity: 0.033 mL
Rattus norvegicus [3]
  Activity: 0.033 mL
Rattus norvegicus [4]
  Activity: 0.033 mL
Rattus norvegicus [7]
  Activity: 0.033 mL

## CC(=O)N1N=C(c2ccc([N+](=O)[O-])cc2)CC1c1c(C)nn(-c2ccccc2)c1Cl (centres undefined)
Rattus norvegicus [1]
  Activity: 0.0667 mL
Rattus norvegicus [2]
  Activity: 0.1667 mL
Rattus norvegicus [3]
  Activity: 0.06 mL
Rattus norvegicus [4]
  Activity: 0.0667 mL
Rattus norvegicus [5]
  Time: 3.467 s
Rattus norvegicus [6]
  Time: 5.267 s
Rattus norvegicus [7]
  Activity: 0.1 mL
Rattus norvegicus [8]
  Time: 4.767 s

## CC(=O)N1N=C(c2ccc(C)cc2)CC1c1c(C)nn(-c2ccccc2)c1Cl (centres undefined)
Rattus norvegicus [1]
  Activity: 0.033 mL
Rattus norvegicus [2]
  Activity: 0.0667 mL
Rattus norvegicus [3]
  Activity: 0.0667 mL
Rattus norvegicus [4]
  Activity: 0.1 mL
Rattus norvegicus [5]
  Time: 3.3 s
Rattus norvegicus [6]
  Time: 5.467 s
Rattus norvegicus [7]
  Activity: 0.0667 mL
Rattus norvegicus [8]
  Time: 4.567 s

## CC(C)=CCN1CC[C@]2(C)c3cc(O)ccc3C[C@H]1[C@H]2C [(+)-PENTAZOCINE]
Rattus norvegicus [5]
  Time: 2.9 s
Rattus norvegicus [6]
  Time: 6.4 s
Rattus norvegicus [8]
  Time: 5.6 s

## COc1ccc(C2=NN(C(C)=O)C(c3c(C)nn(-c4ccccc4)c3Cl)C2)cc1 (centres undefined)
Rattus norvegicus [1]
  Activity: 0.0667 mL
Rattus norvegicus [2]
  Activity: 0.1 mL
Rattus norvegicus [3]
  Activity: 0.1 mL
Rattus norvegicus [4]
  Activity: 0 mL
Rattus norvegicus [5]
  Time: 2.9 s
Rattus norvegicus [6]
  Time: 4.333 s
Rattus norvegicus [7]
  Activity: 0 mL
Rattus norvegicus [8]
  Time: 3.7 s

## CCC(=O)N1N=C(c2ccc(Br)cc2)CC1c1c(C)nn(-c2ccccc2)c1Cl (centres undefined)
Rattus norvegicus [1]
  Activity: 0.2667 mL
Rattus norvegicus [2]
  Activity: 0.2667 mL
Rattus norvegicus [3]
  Activity: 0.2 mL
Rattus norvegicus [4]
  Activity: 0.133 mL
Rattus norvegicus [5]
  Time: 3.8 s
Rattus norvegicus [6]
  Time: 4.5 s
Rattus norvegicus [7]
  Activity: 0.1667 mL
Rattus norvegicus [8]
  Time: 4.167 s

## CC(=O)N1N=C(c2cccc([N+](=O)[O-])c2)CC1c1c(C)nn(-c2ccccc2)c1Cl (centres undefined)
Rattus norvegicus [1]
  Activity: 0.0667 mL
Rattus norvegicus [2]
  Activity: 0.133 mL
Rattus norvegicus [3]
  Activity: 0.033 mL
Rattus norvegicus [4]
  Activity: 0.0667 mL
Rattus norvegicus [5]
  Time: 3.7 s
Rattus norvegicus [6]
  Time: 4.833 s
Rattus norvegicus [7]
  Activity: 0.0667 mL
Rattus norvegicus [8]
  Time: 4.733 s

## CC(=O)N1N=C(c2ccc(Br)cc2)CC1c1c(C)nn(-c2ccccc2)c1Cl (centres undefined)
Rattus norvegicus [1]
  Activity: 0.1667 mL
Rattus norvegicus [2]
  Activity: 0.3 mL
Rattus norvegicus [3]
  Activity: 0.033 mL
Rattus norvegicus [4]
  Activity: 0.033 mL
Rattus norvegicus [5]
  Time: 3.967 s
Rattus norvegicus [6]
  Time: 4.833 s
Rattus norvegicus [7]
  Activity: 0.1 mL
Rattus norvegicus [8]
  Time: 4.733 s

## CC(=O)N1N=C(c2ccc(Cl)cc2)CC1c1c(C)nn(-c2ccccc2)c1Cl (centres undefined)
Rattus norvegicus [1]
  Activity: 0.0667 mL
Rattus norvegicus [2]
  Activity: 0.0667 mL
Rattus norvegicus [3]
  Activity: 0.033 mL
Rattus norvegicus [4]
  Activity: 0.0667 mL
Rattus norvegicus [5]
  Time: 2.5 s
Rattus norvegicus [6]
  Time: 4.2 s
Rattus norvegicus [7]
  Activity: 0.033 mL
Rattus norvegicus [8]
  Time: 3.067 s

## CCC(=O)N1N=C(c2ccc(C)cc2)CC1c1c(C)nn(-c2ccccc2)c1Cl (centres undefined)
Rattus norvegicus [1]
  Activity: 0.3 mL
Rattus norvegicus [2]
  Activity: 0.3 mL
Rattus norvegicus [3]
  Activity: 0.133 mL
Rattus norvegicus [4]
  Activity: 0.133 mL
Rattus norvegicus [5]
  Time: 2.9 s
Rattus norvegicus [6]
  Time: 4.6 s
Rattus norvegicus [7]
  Activity: 0.0667 mL
Rattus norvegicus [8]
  Time: 3.733 s

## CCC(=O)N1N=C(c2ccc([N+](=O)[O-])cc2)CC1c1c(C)nn(-c2ccccc2)c1Cl (centres undefined)
Rattus norvegicus [1]
  Activity: 0 mL
Rattus norvegicus [2]
  Activity: 0.033 mL
Rattus norvegicus [3]
  Activity: 0.033 mL
Rattus norvegicus [4]
  Activity: 0.0667 mL
Rattus norvegicus [5]
  Time: 3.1 s
Rattus norvegicus [6]
  Time: 3.933 s
Rattus norvegicus [7]
  Activity: 0.0667 mL
Rattus norvegicus [8]
  Time: 3.533 s

## CCC(=O)N1N=C(c2ccc(OC)cc2)CC1c1c(C)nn(-c2ccccc2)c1Cl (centres undefined)
Rattus norvegicus [1]
  Activity: 0.1667 mL
Rattus norvegicus [2]
  Activity: 0.2 mL
Rattus norvegicus [3]
  Activity: 0.133 mL
Rattus norvegicus [4]
  Activity: 0.1667 mL
Rattus norvegicus [5]
  Time: 4.667 s
Rattus norvegicus [6]
  Time: 4.4 s
Rattus norvegicus [7]
  Activity: 0.1667 mL
Rattus norvegicus [8]
  Time: 4.633 s
